# Screens deposited in PubChem by several laboratories.
# The full list was thinned out, with hits kept by preference.
# UPR CHOP act = activators of apoptotic CHOP UPR arm, primary screen, cell-based, CHO-CHOP luciferase reporter, luminescence, uHTS. UPR activation; percent of tunicamycin response over DMSO baseline. 330,000 tested, 0.34% active. activation, % at 10 µM;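 active means at 10 µM dose, activation of 40% or more, normalized to positive control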
#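 measured by = luciferase luminescence | assay system = CHO-CHOP cells, stable luciferase reporter of PERK-eIF2a-CHOP signalling | amount = 500 reporter cells seeded per well | timing = 6 h compound exposure at 37 °C after overnight seeding | controls = positive tunicamycin 10 µg/mL, negative DMSO alone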
# Jurkat NFkB inh = inhibitors of induced NF-kB luciferase reporter, primary screen, TCR NF-kB activation inhibitor project, cell-based, luminescence, uHTS; 330,000 tested, 0.53% active; inhibition, % at 4 µM; Jurkat, PMA/ionomycin-induced NF-kB luciferase reporter; in the data active means inhibition above about 50%
# XBP1 UPR activ = activators of adaptive XBP1 UPR arm, primary screen, cell-based, CHO-XBP1 luciferase reporter, luminescence, uHTS; IRE1-XBP1 UPR activation; percent of tunicamycin response, DMSO as zero; activation, % at 20 µM; 330,000 tested, 0.33% active; AID 463104, 2010;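 active means versus positive control, 20 µM dose yields 30% or more activation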
#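 Signal: luciferase luminescence; Assay system: CHO-XBP1 luciferase reporter cells; Amount: one thousand reporter cells per well; Dosing: 20 µM single concentration, DMSO 1%; Benchmarks: high control tunicamycin 10 µg/mL final, low control DMSO vehicle only; Schedule: 6 h compound exposure at 37 °C, 5% CO2; Evaluation: percent activation relative to tunicamycin reference.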
# 697 NFkB inh = inhibitors of PMA/ionomycin-induced NF-kB reporter, 697 cells, primary screen, B-cell NF-kB inhibitor project, cell-based, luminescence, uHTS; AID 435022, 2010; inhibition, % at 4 µM; 330,000 tested, 0.33% active; 697 B-cell NF-kB luciferase reporter, 16 h; in the data active means inhibition above about 35%
# CHOP inhibitor = inhibitors of CHOP promoter induction, primary screen, cell-based, unfolded protein response, luciferase reporter | inhibition, % at 10 µM | 220,000 tested, 3.8% active | CHO-K1 CHOP-promoter luciferase, tunicamycin-induced, 15-18 h;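 active means compounds that reduced the stress-induced luciferase reporter signal by more than about 70% of percent inhibition, limit read from the data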
# Numbers stand for hits; – = inactive; · = no result shown.
SMILES,UPR CHOP act,Jurkat NFkB inh,XBP1 UPR activ,697 NFkB inh,CHOP inhibitor
CC1(C)C(C=C(Cl)Cl)C1C(=O)N1CCN(c2ccccc2)CC1 (stereo not given),–,–,–,–,78.4
Cc1cc(C)c2oc(-c3cccc(NC(=O)c4ccc(F)cc4)c3)nc2c1,–,–,–,–,90.9
C=CCSC1=NC(=O)/C(=C/c2cccs2)S1,·,·,·,·,81
O=C1NC(=O)/C(=C\c2ccccc2OCc2ccc([N+](=O)[O-])cc2)N1,–,–,–,–,–
CCOC(=O)n1c(=O)n(Cc2c(Cl)cccc2Cl)c2ccccc21,–,–,–,–,72.7
OCc1nc2c(ccc3ccccc32)[nH]1,–,–,–,–,·
CN1CCN(c2oc(COc3ccc(-c4ccccc4)cc3)nc2C#N)CC1,–,–,–,–,87
CCc1ccc(C(=O)CSc2nc3ccccc3c(=O)[nH]2)cc1,–,–,–,–,95
CC(C(=O)NCc1ccccc1)n1cc([N+](=O)[O-])cn1 (stereo not given),–,–,–,–,·
Cc1ccc(C)c(NC(=O)CN(C)C(=O)[C@@H](NC(=O)c2ccc(C(C)(C)C)cc2)C(C)C)c1,–,–,–,–,83.2
O=C1c2ccc([N+](=O)[O-])cc2C(=O)N1c1ccc(Cl)cn1,–,–,–,–,–
O=S(=O)(c1ccccc1)N1CCCc2ccccc21,–,–,–,–,·
CCOC(=O)N1CCN(C(=O)CSc2nnc3[nH]c(=O)c(C)c(C)n23)CC1,–,–,–,–,·
O=C1c2ccccc2C(=O)N1CCc1csc(-c2cccc(F)c2)n1,–,–,–,–,82
Clc1cc(Br)ccc1OCCOCCOc1cccc2cccnc12,–,–,–,–,71
CC(C)Cn1c(SCc2nc3ccccc3c(=O)[nH]2)nc2ccccc2c1=O,–,–,–,–,82
C/C(CC(=O)Nc1cc(Cl)ccc1C)=N\NC(N)=O,–,–,–,–,–
CC(=O)N1CC(=O)N=C1SCC(=O)Nc1nc(C)c(-c2ccccc2)s1,–,–,–,–,–
COc1ccc(CN(C(=O)c2ccco2)c2ccc(Br)cc2)cc1OC,–,–,–,–,–
Cc1ccc(S(=O)(=O)N(C)CC(=O)Nc2cc(C)ccn2)cc1,–,–,–,–,·
O=C(/C=C/c1ccccc1Cl)Nc1ccc2c(c1)C(=O)NC2=O,–,–,–,–,94
CCOC(=O)C1(CCc2ccccc2)CCN(C(=O)c2occc2C)CC1,–,–,–,–,–
CC(C)(C)c1[nH]nc2c1C(C1C=CCCC1)C(C#N)=C(N)O2 (stereo not given),–,–,–,–,83
CCc1cccc(NC(=O)c2cccc3c2C(=O)N(CC2CCCO2)C3)c1 (stereo not given),–,–,–,–,·
COc1cccc(/C=N/Nc2snc(SC)c2C#N)c1,–,–,–,–,81
SMILES,UPR CHOP act,Jurkat NFkB inh,XBP1 UPR activ,697 NFkB inh,CHOP inhibitor
COc1ccc(CNC(=O)[C@@H](NC(=O)C2CCN(C(=O)[C@@H](N)Cc3ccccc3)CC2)C(C)C)cc1,–,–,–,–,·
CCOC(=O)n1c(=O)n(Cc2ccc(Cl)c(Cl)c2)c2ccccc21,–,–,–,–,81.3
Cc1cccc(N/C(N)=N/c2nc(C(F)(F)F)cc(C(F)(F)F)n2)c1,–,–,–,–,–
Cc1cc(Nc2cccc(F)c2)nc(NCc2ccccc2)n1,–,–,–,–,71.1
O=C(c1cc(-c2cccc(O)c2)on1)N1CCN(C(c2ccccc2)c2ccccc2)CC1,–,–,–,–,78
Cc1sc2ncnc(SCc3ccco3)c2c1C,–,–,–,–,70.7
Cc1ccnc(NC(=O)c2ccc(OCC3CCCO3)cc2)c1 (stereo not given),–,–,–,–,·
OC(COc1ccc2ccccc2c1)CN1CCN(c2ccc(F)cc2)CC1 (stereo not given),–,–,–,–,87
O=C(CNc1ccc(F)cc1)N/N=C1\CCCc2ccccc21,–,–,–,–,70.5
COc1cccc(-c2nnc3n2N=C(C(C)(C)C)CS3)c1,–,–,–,–,75
O=C(CSc1nnc(SCc2ccc(Cl)cc2)s1)N/N=C/c1c[nH]c2ccccc12,·,·,·,·,92
CCOC(=O)Cc1csc(NC(=O)CSc2nc(=O)[nH]c3c2CCCC3)n1,–,–,–,–,·
Cc1ccc(N2C(=O)C3C4C=CC(CNC(=S)N5CCN(c6cccc(C)c6)C(C)C5)(O4)C3C2=O)cc1 (stereo not given),–,–,–,–,92
Cc1cccc(NC(=O)c2ccccc2O)c1C,–,–,–,–,–
O=C(Nc1ccc(F)cc1)c1ccccc1F,–,–,–,–,–
COC(=O)CC/C(O)=C1\C(=O)CC(C)(C)CC1=NCc1nc2ccccc2[nH]1,–,–,–,–,–
Cc1cc(C)cc(NS(=O)(=O)c2ccc3c(c2)c(=O)n(C)c(=O)n3C)c1,–,–,–,–,92.6
CCOc1cc(NC(=S)Nc2ccc(Cl)cc2)c(OCC)cc1NC(C)=O,–,–,–,–,–
Cc1ccc(-c2cc(C(F)F)nc(NCc3cccnc3)n2)cc1,–,–,–,–,75.7
COc1ccc(C2=NO[C@@H]3[C@@H]4C[C@@H]([C@H]5C(=O)N(C)C(=O)[C@@H]45)[C@H]23)c(OC)c1,–,–,–,–,–
O=C(Cn1cnc2cc([N+](=O)[O-])ccc2c1=O)Nc1ccc(Br)cc1,–,–,–,–,–
COc1ccc(N2CC(O)=C(c3nc(-c4ccc(Cl)cc4)cs3)C2=N)cc1,–,–,85,–,–
O=C(O)COc1ccc(/C=N/NC(=O)/C(=C/C=C/c2ccccc2)NC(=O)c2ccccc2)cc1,–,–,–,–,·
O=C(Nc1ccccc1C(=O)NCc1ccco1)c1ccccc1,–,–,–,–,–
CCOc1ccc(/C=N/Nc2ccccn2)cc1OC,–,–,–,–,–
CCOC(=O)C1=C(C)n2c(s/c(=C3\C(=O)Nc4ccccc43)c2=O)=NC1c1ccc(OC)cc1 (stereo not given),–,–,–,–,78.2
COc1ccc2c([N+](=O)[O-])c(Cl)[nH]c2c1,–,–,–,–,–
Cc1cccc(NC(=O)Cn2c(O)c(N=NC(=O)c3ccccc3O)c3ccccc32)c1,–,–,–,–,83
COc1cc(C2NC(=O)NC(c3ccccc3)=C2C(C)=O)ccc1OCC(=O)O (stereo not given),–,–,–,–,–
CC1CC2(CCCCC2)N2C(=O)C(=O)c3cccc1c32 (stereo not given),–,–,–,–,75
